Measurements reported in ChEMBL document CHEMBL1144162, “Tetrahydropyridine-4-carboxamides as novel, potent transient receptor potential vanilloid 1 (TRPV1) antagonists” (Bioorg Med Chem, 2008).
In brackets after ≈: the same amount, converted by molar mass.

Tests used:
[1] = molecular target: T1, Transient receptor potential cation channel subfamily V member 1 (Homo sapiens, UniProt Q8NER1); assay: Antagonist activity at human recombinant TRPV1 expressed in human 1321N1 cells assessed as inhibition of capsaicin-induced calcium influx by FLIPR assay; assay type: functional, cell-based
How it was run: (§1)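 Ca2+ influx in 1321N1 cells stably expressing recombinant human or rat TRPV1, grown to confluency, loaded with fluo-4 AM (2 µM in D-PBS) 1–2 h at 23 °C, washed. Compound (11-point half-log range, D-PBS) added at 10 s, capsaicin 3 min later. FLIPR fluorescence read over 240 s; peak increase minus baseline as % of 0.05 µM capsaicin control; four-parameter logistic fit for IC50; mean of ≥2 experiments in triplicate.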

[2] = tested on: Rattus norvegicus; assay: Analgesic activity against complete Freund's adjuvant-induced thermal hyperalgesia in Sprague-Dawley rat assessed as paw withdrawal latency at 30 umol/kg, po; assay type: functional
How it was run: (§2)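 Male Sprague–Dawley rats (200–320 g), food withdrawn 16 h before oral dosing. Right hindpaw injected with 150 µL of 50% CFA in saline. Thermal hyperalgesia measured 48 h later as radiant-heat paw withdrawal on a 30 °C glass surface after 30 min habituation. Vehicle: 10% ethanol, 20% polysorbate-80, 70% PEG-400. Single-dose testing used 30 µmol/kg po, n = 6/group, versus vehicle.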

[3] = Ratio of drug level in brain to plasma in po dosed Sprague-Dawley rat; assay type: ADME, organism-based
How it was run: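 Male Sprague–Dawley rats (200–320 g), group-housed with free food and water, fasted 16 h before oral dosing. Compound given po in 10% ethanol, 20% polysorbate-80 and 70% PEG-400. Drug concentrations in brain and plasma were expressed as a [brain]:[plasma] ratio.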

[4] = tested on: Rattus norvegicus; assay: Analgesic activity against complete Freund's adjuvant-induced thermal hyperalgesia in po dosed Sprague-Dawley rat assessed as paw withdrawal latency; assay type: functional; how it was run: as §2
[5] = tested on: Rattus norvegicus; assay: Antinociceptive activity against hyperalgesia in po dosed rat Chung neuropathic pain model; assay type: functional
[6] = Plasma concentration in po dosed Sprague-Dawley rat after 1 hr; assay type: ADME, organism-based
[7] = molecular target: T1, Transient receptor potential cation channel subfamily V member 1; assay: Antagonist activity at human recombinant TRPV1 expressed in human 1321N1 cells assessed as inhibition of pH 5.5-induced calcium influx by FLIPR assay; assay type: functional, cell-based
How it was run: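 Fluo-4 FLIPR Ca2+ assay in 1321N1 cells stably expressing human TRPV1, stimulated by low pH (pH 5.5) after compound preincubation. Peak fluorescence rise minus baseline is fit by a four-parameter logistic equation to give IC50.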

[8] = organism: Rattus norvegicus; assay: Analgesic activity against gamma carrageenan-induced thermal hyperalgesia in Sprague-Dawley rat; assay type: functional
How it was run: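 Male Sprague–Dawley rats (200–320 g) received 100 µL of 1% carrageenan in saline into the right hindpaw plantar surface. Thermal hyperalgesia was tested 2 h later by radiant heat to the plantar surface in Plexiglass cubicles on a 30 °C glass floor, after 30 min habituation.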

[9] = Apparent permeability across human Caco-2 cell membrane; assay type: ADME, cell-based
[10] = tested on: Rattus norvegicus; assay: Analgesic activity against complete Freund's adjuvant-induced mechanical allodynia in po dosed Sprague-Dawley rat; assay type: functional
[11] = organism: Rattus norvegicus; assay: Analgesic activity against monosodium iodoacetate-induced osteoarthritis in rat; assay type: functional
[12] = organism: Rattus norvegicus; assay: Analgesic activity against skin incision-induced acute thermal hyperalgesia in Sprague-Dawley rat; assay type: functional
How it was run: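 Under halothane (2–3%) anesthesia, a left hind paw plantar incision was made aseptically in male Sprague–Dawley rats. Rats recovered 2 h before thermal hyperalgesia testing.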

[13] = organism: Rattus norvegicus; assay: Nocifensive activity against capsaicin-induced neuropathic pain in rat; assay type: functional
[14] = molecular target: Transient receptor potential cation channel subfamily V member 1 (Rattus norvegicus, UniProt O35433); assay: Antagonist activity at rat TRPV1 expressed in human 1321N1 cells assessed as inhibition of capsaicin-induced calcium influx by FLIPR assay; assay type: functional, cell-based; how it was run: as §1
[15] = molecular target: T1, Transient receptor potential cation channel subfamily V member 1; assay: Antagonist activity at human recombinant TRPV1 expressed in human 1321N1 cells assessed as inhibition of N-arachidonoyl-dopamine-induced calcium influx by FLIPR assay; assay type: functional, cell-based
How it was run: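 FLIPR fluo-4 Ca2+ influx in 1321N1 cells stably expressing human TRPV1, with 3 µM NADA as the stimulus. Compound is added before agonist challenge. Peak fluorescence increase over baseline is fit to a four-parameter logistic curve to give IC50.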

[16] = organism: Rattus norvegicus; assay: Analgesic activity against capsaicin-induced secondary mechanical allodynia in rat; assay type: functional
[17] = Solubility in PEG-400; assay type: physicochemical
How it was run: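 Solubility was measured in PEG-400 as an organic vehicle.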

[18] = Aqueous solubility of the compound; assay type: physicochemical; details: buffer
[19] = Half-life in po dosed Sprague-Dawley rat; assay type: ADME, organism-based; details: in vivo
[20] = molecular target: Voltage-gated inwardly rectifying potassium channel KCNH2 (Homo sapiens, UniProt Q12809); assay: Inhibition of human ERG
[21] = Oral bioavailability in Sprague-Dawley rat; assay type: ADME, organism-based; details: in vivo

T1 sequence (Q8NER1 whole entry): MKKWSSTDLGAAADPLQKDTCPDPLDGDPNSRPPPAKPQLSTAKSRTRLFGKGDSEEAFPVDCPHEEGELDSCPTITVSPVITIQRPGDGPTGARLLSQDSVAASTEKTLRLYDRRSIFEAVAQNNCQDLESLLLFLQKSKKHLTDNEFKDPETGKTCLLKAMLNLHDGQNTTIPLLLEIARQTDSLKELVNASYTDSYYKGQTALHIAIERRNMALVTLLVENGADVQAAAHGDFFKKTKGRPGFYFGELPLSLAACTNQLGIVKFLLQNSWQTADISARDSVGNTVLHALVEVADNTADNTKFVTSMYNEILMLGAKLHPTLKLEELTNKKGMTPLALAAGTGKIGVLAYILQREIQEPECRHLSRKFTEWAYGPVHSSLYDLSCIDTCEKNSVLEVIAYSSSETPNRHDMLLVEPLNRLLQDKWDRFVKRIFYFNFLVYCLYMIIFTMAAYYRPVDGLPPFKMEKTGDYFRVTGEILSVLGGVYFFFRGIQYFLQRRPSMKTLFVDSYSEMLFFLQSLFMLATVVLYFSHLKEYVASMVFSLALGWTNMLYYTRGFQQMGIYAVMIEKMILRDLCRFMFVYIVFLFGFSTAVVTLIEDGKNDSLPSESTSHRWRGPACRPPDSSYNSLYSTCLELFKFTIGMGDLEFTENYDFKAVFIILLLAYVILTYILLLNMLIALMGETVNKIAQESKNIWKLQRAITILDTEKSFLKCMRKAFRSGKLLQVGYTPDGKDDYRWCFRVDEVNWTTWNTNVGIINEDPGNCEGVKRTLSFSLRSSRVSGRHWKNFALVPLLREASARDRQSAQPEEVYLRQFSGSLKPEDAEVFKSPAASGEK
Sequence of Transient receptor potential cation channel subfamily V member 1 (Rattus norvegicus, UniProt O35433) (O35433 whole entry): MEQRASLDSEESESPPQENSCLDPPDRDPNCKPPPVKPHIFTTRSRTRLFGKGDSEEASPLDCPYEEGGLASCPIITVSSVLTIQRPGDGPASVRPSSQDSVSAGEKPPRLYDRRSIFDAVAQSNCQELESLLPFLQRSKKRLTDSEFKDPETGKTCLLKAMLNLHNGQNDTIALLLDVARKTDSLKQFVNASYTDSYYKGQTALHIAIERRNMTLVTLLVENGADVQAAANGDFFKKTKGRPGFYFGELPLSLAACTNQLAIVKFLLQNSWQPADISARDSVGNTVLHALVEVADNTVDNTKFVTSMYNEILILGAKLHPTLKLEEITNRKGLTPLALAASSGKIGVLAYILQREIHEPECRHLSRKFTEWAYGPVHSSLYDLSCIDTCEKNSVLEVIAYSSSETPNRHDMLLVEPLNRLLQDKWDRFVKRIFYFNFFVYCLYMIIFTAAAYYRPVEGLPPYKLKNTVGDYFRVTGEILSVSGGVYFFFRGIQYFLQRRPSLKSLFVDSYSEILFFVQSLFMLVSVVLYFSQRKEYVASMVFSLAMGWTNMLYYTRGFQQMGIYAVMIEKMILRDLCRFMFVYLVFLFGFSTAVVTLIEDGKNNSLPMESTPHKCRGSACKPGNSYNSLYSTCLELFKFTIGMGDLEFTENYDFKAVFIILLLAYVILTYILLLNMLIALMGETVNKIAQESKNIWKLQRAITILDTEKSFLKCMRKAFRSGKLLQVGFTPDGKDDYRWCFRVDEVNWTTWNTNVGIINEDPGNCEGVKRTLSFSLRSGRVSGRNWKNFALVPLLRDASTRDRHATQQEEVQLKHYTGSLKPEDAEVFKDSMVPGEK
Sequence of Voltage-gated inwardly rectifying potassium channel KCNH2 (Q12809 whole entry): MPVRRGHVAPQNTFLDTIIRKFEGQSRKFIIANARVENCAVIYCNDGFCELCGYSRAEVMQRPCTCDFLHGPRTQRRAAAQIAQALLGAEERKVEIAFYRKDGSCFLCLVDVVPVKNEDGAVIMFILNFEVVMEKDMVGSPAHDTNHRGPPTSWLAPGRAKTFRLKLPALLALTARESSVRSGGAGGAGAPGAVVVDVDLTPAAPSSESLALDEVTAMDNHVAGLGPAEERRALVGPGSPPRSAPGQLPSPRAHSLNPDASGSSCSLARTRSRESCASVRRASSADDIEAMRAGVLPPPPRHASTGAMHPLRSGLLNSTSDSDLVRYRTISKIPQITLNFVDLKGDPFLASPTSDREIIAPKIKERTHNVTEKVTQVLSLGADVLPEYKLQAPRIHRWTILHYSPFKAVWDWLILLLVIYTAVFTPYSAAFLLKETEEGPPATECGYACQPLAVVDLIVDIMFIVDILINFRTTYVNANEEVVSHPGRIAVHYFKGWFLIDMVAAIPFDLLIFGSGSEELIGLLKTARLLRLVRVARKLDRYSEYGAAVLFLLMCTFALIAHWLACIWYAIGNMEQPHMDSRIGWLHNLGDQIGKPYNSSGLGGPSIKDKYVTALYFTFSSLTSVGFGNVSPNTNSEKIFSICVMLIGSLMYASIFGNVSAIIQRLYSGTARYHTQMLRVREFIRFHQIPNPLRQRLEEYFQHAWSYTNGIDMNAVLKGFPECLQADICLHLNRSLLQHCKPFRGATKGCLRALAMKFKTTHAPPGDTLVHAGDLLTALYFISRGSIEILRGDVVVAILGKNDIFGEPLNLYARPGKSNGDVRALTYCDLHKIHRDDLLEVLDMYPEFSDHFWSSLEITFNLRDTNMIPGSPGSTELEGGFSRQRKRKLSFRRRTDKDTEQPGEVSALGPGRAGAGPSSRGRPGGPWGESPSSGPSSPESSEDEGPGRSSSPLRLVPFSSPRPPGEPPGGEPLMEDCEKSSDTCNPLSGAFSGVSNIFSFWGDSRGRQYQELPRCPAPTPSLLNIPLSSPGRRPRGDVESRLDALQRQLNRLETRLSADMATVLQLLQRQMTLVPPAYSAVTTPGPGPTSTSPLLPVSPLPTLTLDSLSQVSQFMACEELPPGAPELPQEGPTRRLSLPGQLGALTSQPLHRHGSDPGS

| Structure (SMILES) | IC50 [1] [nM] | Efficacy [2] [%] | further results |
| --- | --- | --- | --- |
| O=C(Nc1ccc(Cl)c(Cl)c1)C1=CCN(c2ncccc2Cl)CC1 | 124 | – | – |
| CC(C)(C)c1ccc(NC(=O)C2CCN(c3ncccc3Cl)CC2)cc1 | 196 | – | – |
| CC(C)(C)c1ccc(NC(=O)C2=CCN(c3ncccc3C#N)CC2)cc1 | 78 | – | – |
| CC(C)(C)c1ccc(NC(=O)N2CCN(c3ncccc3Cl)CC2)cc1 | – | – | Kp [3]: 5; ED50 [4]: 8 µmol/kg; ED50 [5]: 8 µmol/kg |
| O=C(Nc1ccc(S(=O)(=O)C(F)(F)F)cc1)C1=CCN(c2ncccn2)CC1 | 44 | 53 | concentration at 1 h [6]: 380 ng/mL |
| CC(C)(C)c1ccc(NC(=O)C2=CCN(c3ncccc3Cl)CC2)cc1 | 10 | – | – |
| CC(C)(C)c1ccc(NC(=O)C2=CCN(c3ccccc3F)CC2)cc1 | 265 | – | – |
| Cc1cccnc1N1CC=C(C(=O)Nc2ccc(S(=O)(=O)C(F)(F)F)cc2)CC1 | 35 | 53 | concentration at 1 h [6]: 960 ng/mL |
| CC(C)(C)c1ccc(NC(=O)C2=CCN(c3nccs3)CC2)cc1 | 14 | – | – |
| CC(C)(C)c1ccc(NC(=O)C2=CCN(c3ccccn3)CC2)cc1 | 27 | – | – |
| CC(C)(C)c1ccc(NC(=O)C2=CCN(c3ncccn3)CC2)cc1 | 10 | – | – |
| O=C(Nc1ccc(S(=O)(=O)C(F)(F)F)cc1)C1=CCN(c2ncccc2F)CC1 | 67 | 51 | concentration at 1 h [6]: 900 ng/mL |
| CC(C)(C)c1ccc(NC(=O)C2=CCN(c3ncccc3F)CC2)cc1 | 19 | – | – |
| O=C(Nc1ccc(S(=O)(=O)C(F)(F)F)cc1)C1=CCN(c2nccs2)CC1 | 95 | 37 | concentration at 1 h [6]: 2100 ng/mL |
| COc1cccc(NC(=O)c2ccc(-c3ccccc3)cc2)c1 | 147 | – | – |
| O=C(Nc1cccc2[nH]ncc12)N[C@@H]1CCc2cc(N3CCCCC3)ccc21 | 14 | – | Kp [3]: 0.008; ED50 [4]: 12 µmol/kg; ED50 [10]: 300 µmol/kg; ED50 [11]: 280 µmol/kg; ED50 [13]: 10 µmol/kg; IC50 [14]: 30 nM; ED50 [5]: > 300 µmol/kg; ED50 [16]: 165 µmol/kg |
| O=C(Nc1ccc(Cl)c(F)c1)C1=CCN(c2ncccc2Cl)CC1 | 78 | – | – |
| O=C(Nc1ccc(Cl)cc1F)C1=CCN(c2ncccc2Cl)CC1 | 618 | – | – |
| CC(C)(C)c1ccc(NC(=O)c2ccc(-c3ccccn3)cc2)cc1 | 42 | – | – |

Second part, led by results:

| IC50 [1] [nM] | Structure (SMILES) | Efficacy [2] [%] | further results |
| --- | --- | --- | --- |
| 41 | CC(C)(C#N)c1ccc(NC(=O)C2=CCN(c3ncccc3C(F)(F)F)CC2)cc1 | 25 | – |
| 24 | O=C(Nc1ccc(S(=O)(=O)C(F)(F)F)cc1)C1=CCN(c2ncccc2C(F)(F)F)CC1 | 58 | IC50 [7]: 14 nM; Kp [3]: 1.5; ED50 [4]: 12 µmol/kg; ED50 [8]: 25 µmol/kg; Papp [9]: 28.5 ×10⁻⁶ cm/s; ED50 [10]: 76 µmol/kg; concentration at 1 h [6]: 200 ng/mL; ED50 [11]: 8 µmol/kg; ED50 [12]: 20 µmol/kg; ED50 [13]: 10 µmol/kg; IC50 [14]: 17 nM; IC50 [15]: 20.2 nM; ED50 [5]: > 300 µmol/kg; ED50 [16]: 40 µmol/kg; solubility [17]: > 100 mg/mL; solubility [18]: 33 ng/mL (≈ 6.88e-05 mM) |
| 41 | O=C(Nc1ccc(S(=O)(=O)C(F)(F)F)cc1)C1=CCN(c2ncccc2Cl)CC1 | 63 | concentration at 1 h [6]: 280 ng/mL |
| 33 | O=C(Nc1ccc(Cl)cc1)C1=CCN(c2ncccc2Cl)CC1 | – | half-life [19]: 102 min; Activity [20]: Active; bioavailability [21]: 16% |
| 42 | O=C(Nc1ccc(C(F)(F)F)nc1)C1=CCN(c2ncccc2C(F)(F)F)CC1 | 61 | bioavailability [21]: 3% |
| 6 | CC(C)(C)c1ccc(NC(=O)C2=CCN(c3ncccc3C(F)(F)F)CC2)cc1 | – | Activity [2]: 28% |
| 2750 | O=C(Nc1ccc(Cl)cc1C(F)(F)F)C1=CCN(c2ncccc2Cl)CC1 | – | – |
| 8 | O=C(Nc1ccc(C(F)(F)F)cc1)C1=CCN(c2ncccc2C(F)(F)F)CC1 | 35 | – |
| 19 | O=C(Nc1ccc(Cl)cc1)C1=CCN(c2ncccc2C(F)(F)F)CC1 | 40 | – |
